Screening data: PubChem, Broad Institute
Pf Dd2 growth – blocks growth of Plasmodium falciparum Dd2 parasites. 94,000 tested, 2.3% active. P. falciparum Dd2 growth, SYBR Green, 72 h; hits give low values. activity change, % at 10 µM. AID 1159554; in the data active = activity change below about -80%; inconclusive = no clear call, values can overlap the other calls
T cruzi growth-1 – blocks T. cruzi growth in NIH3T3 culture. inhibition, % at 8.34 µM. T. cruzi beta-gal in NIH3T3, GalScreen luminescence, 90 h. 77,000 tested, 5.9% active. AID 624255;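 active = mean inhibition above about 93%, with at least 55% of replicates each passing it, limit read from the data, passing the limit was not always enough; inconclusive = only one of those two conditions holds; inactive = neither condition holds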
IDH1 mut inh – inhibitors of human IDH1 R132H. O75874. IDH1 R132H reductase, diaphorase/resazurin fluorescence, 60 min. inhibition, % at 10 µM. 70,000 tested, 0.18% active; in the data active = inhibition above about 34%; inconclusive = no clear call, values can overlap the other calls; inactive = below about 11%
KDM4C inh – inhibitors of human demethylase GASC-1 KDM4C. GST-KDM4C 2-372, H3K9me3 peptide, LANCE TR-FRET. 96,000 tested, 0.15% active. inhibition, % at 12.5 µM;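 active = mean replicate inhibition above about 25%, with at least 55% of replicates also reaching it, limit read from the data, passing the limit was not always enough; inconclusive = only one of those two conditions met; inactive = neither condition met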
Target sequence (Q9H3R0 2-372 limits assumed): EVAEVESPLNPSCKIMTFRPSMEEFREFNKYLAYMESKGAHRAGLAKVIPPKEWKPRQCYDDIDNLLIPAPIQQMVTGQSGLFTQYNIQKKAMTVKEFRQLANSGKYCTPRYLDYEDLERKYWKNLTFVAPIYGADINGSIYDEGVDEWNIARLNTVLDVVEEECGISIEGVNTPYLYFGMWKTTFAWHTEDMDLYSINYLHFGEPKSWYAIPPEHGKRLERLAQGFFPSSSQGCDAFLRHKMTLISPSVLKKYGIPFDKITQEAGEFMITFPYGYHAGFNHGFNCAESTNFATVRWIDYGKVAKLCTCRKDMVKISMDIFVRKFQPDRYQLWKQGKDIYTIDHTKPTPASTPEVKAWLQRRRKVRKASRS
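material = GST-tagged GASC-1 (JMJD2C) catalytic fragment, aa 2-372 | amount = enzyme final amount 10 nM | medium = HEPES buffer, pH 7.5, plus ascorbate | also added = H3K9me3 peptide substrate, Fe(II), 2-oxoglutarate | dosing = single dose | times = 30 min demethylation and 1 h detection at room temperature | detection = LANCE TR-FRET | read-out basis = Fall in 671/618 emission ratio as inhibition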
T cruzi growth-2 – blocks T. cruzi growth in NIH3T3 host cells. shares compounds with T cruzi growth-1. T. cruzi beta-gal in NIH3T3, GalScreen luminescence, 90 h. inhibition, % at 8.35 µM. 5,600 tested, 72% active. AID 651739;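 active = mean replicate inhibition above about 95% and at least 55% of replicates individually reaching it, limit read from the data; inconclusive = only one of the two criteria is met; inactive = neither criterion is met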
T cruzi growth-3 – inhibitors of T. cruzi proliferation | shares compounds with T cruzi growth-1 | AID 651740 | inhibition, % at 2.09 µM | T. cruzi beta-gal in NIH3T3, GalScreen luminescence, 90 h | 5,600 tested, 21% active;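 active = mean inhibition above about 95%, with at least 55% of replicates also reaching it, limit read from the data; inconclusive = meets just one of the two conditions; inactive = meets neither condition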
3T3 cytotox – kills mouse NIH/3T3 fibroblasts. shares compounds with T cruzi growth-1. NIH/3T3 viability, CellTiter-Glo ATP luminescence, 90 h. cytotoxicity (signal decrease), % at 8.35 µM. 5,600 tested, 14% active. AID 651742;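 active = mean signal decrease across replicates above about 35% based on untreated-well scatter, with enough replicates individually passing, limit read from the data; inconclusive = no rule stated though some were filed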
NIH3T3 tox 2 – kills mouse NIH/3T3 fibroblasts. NIH/3T3 viability, CellTiter-Glo ATP luminescence, 90 h. 5,600 tested, 56% active. AID 651744. shares compounds with T cruzi growth-1. inhibition, % at 24.9 µM;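 active = mean loss of cell viability signal at or above a set limit, and enough replicates individually reaching it; inconclusive = meets only the mean limit or only the replicate share; inactive = meets neither condition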
Hits are given with their value; – = inactive; ? = inconclusive; · = no result shown. A selection: hits, their analogues and other compounds. The true share with any hit is near 5.8%.

SMILES	Pf Dd2 growth	T cruzi growth-1	IDH1 mut inh	KDM4C inh	T cruzi growth-2	T cruzi growth-3	3T3 cytotox	NIH3T3 tox 2
N#C[C@@H]1[C@H](c2ccc(C#Cc3ccc(F)cc3)cc2)[C@@H](CO)N1C(=O)C1CC1	–	103	·	–	105	108	–	98
C[C@@H]1CN([C@H](C)CO)S(=O)(=O)c2ccc(-c3ccc(C#N)cc3)cc2O[C@@H]1CN(C)C(=O)Nc1cc(F)ccc1F	–	114.6	–	–	–	–	–	77.4
C[C@@H]1CN([C@@H](C)CO)S(=O)(=O)c2ccc(C#CCN(C)C)cc2O[C@@H]1CN(C)C(=O)C1CCCCC1	–	·	–	–	·	·	·	·
C[C@H](CO)N1C[C@H](C)[C@H](CN(C)C(=O)Nc2ccccc2)OCCCC[C@H](C)Oc2ccc(NS(=O)(=O)c3ccc(Cl)cc3)cc2C1=O	–	124.1	·	78.7	110.3	–	–	–
C[C@H]1CN([C@@H](C)CO)C(=O)Cc2cc(NC(=O)CCCN(C)C)ccc2O[C@@H]1CN(C)C(=O)Nc1ccc2c(c1)OCO2	–	?	–	–	–	–	–	–
CC(C)CC#Cc1ccc2c(c1)O[C@@H](CN(C)C(=O)c1ccncc1)[C@H](C)CN([C@@H](C)CO)S2(=O)=O	–	–	–	–	·	·	·	·
C/C=C/c1ccc([C@H]2[C@@H](CO)N3CCCCN(C(=O)C4CCCC4)C[C@@H]23)cc1	–	107	·	–	108	–	–	–
C[C@@H]1CN([C@@H](C)CO)C(=O)c2cc(NC(=O)Nc3ccc4c(c3)OCO4)ccc2O[C@@H]1CN(C)Cc1ccncc1	–	–	–	–	·	·	·	·
C[C@H](CO)N1C[C@H](C)[C@@H](CN(C)C(=O)CN(C)C)Oc2cc(C#Cc3ccccc3)ccc2S1(=O)=O	-83.1	?	–	–	104.8	–	–	103.7
C[C@H](CO)N1C[C@H](C)[C@@H](CN(C)S(=O)(=O)c2ccc(Cl)cc2)Oc2ccc(N(C)C)cc2C1=O	–	·	–	–	·	·	·	·
CO[C@@H]1CN(C)C(=O)c2cc(NS(=O)(=O)CC(F)(F)F)ccc2OC[C@@H](C)N(CC2CCCCC2)C[C@@H]1C	–	–	–	–	·	·	·	·
Cc1noc(C)c1NC(=O)Nc1ccc2c(c1)C(=O)N(C)[C@@H]1CC[C@H](CC(=O)N[C@H]3CCN(Cc4ccccc4)C3)O[C@@H]1CO2	–	109.1	·	–	–	–	–	–
N#C[C@@H]1[C@H](c2ccc(C#CCC3CCCC3)cc2)[C@H](CO)N1C(=O)c1ccccn1	?	–	·	–	·	·	·	·
O=S(=O)(Cc1ccccc1)N1CCCCN2[C@H](CO)[C@@H](c3ccc(-c4ccccc4)cc3)[C@@H]2C1	–	114	·	–	102	103	?	101
COc1cccc(-c2cnc3c(c2)C(=O)N([C@H](C)CO)C[C@H](C)[C@H](CN(C)Cc2cccc(C)c2)O3)c1	–	96	–	–	–	–	–	?
C[C@@H]1CCCCO[C@H](CN(C)Cc2ccc(C(F)(F)F)cc2)[C@H](C)CN([C@@H](C)CO)C(=O)c2cc(NS(=O)(=O)c3cccs3)ccc2O1	–	113	–	–	97	104	–	103
C[C@@H]1CN([C@H](C)CO)C(=O)c2cc(C#Cc3ccccc3F)cnc2O[C@H]1CN(C)C	–	–	–	–	·	·	·	·
CCN(CC)C(=O)c1cc(-c2ccc(Cl)c(Cl)c2)on1	·	·	–	·	·	·	·	·
C[C@H]1CN([C@@H](C)CO)C(=O)c2cc(C#Cc3ccccn3)cnc2O[C@@H]1CN(C)Cc1cncnc1	–	111	–	–	108	–	–	–
C[C@H](CO)N1C[C@H](C)[C@@H](CN(C)C(=O)Nc2cc(F)ccc2F)Oc2cc(-c3ccc(C#N)cc3)ccc2S1(=O)=O	–	117.8	·	–	101.3	–	46.2	82.8
CO[C@H]1CN(C)C(=O)c2ccc(NC(=O)c3ccccc3)cc2OC[C@@H](C)N(C)C[C@@H]1C	·	–	–	–	·	·	·	·
COc1ccccc1-c1cnc2c(c1)C(=O)N([C@H](C)CO)C[C@@H](C)[C@H](CN(C)Cc1cccc(F)c1)O2	–	–	–	–	·	·	·	·
